These compounds were tested against T1, Adrenergic receptor alpha-2 (Rattus norvegicus, UniProt P22086+P19328+P22909) (assay: Displacement of [3H]clonidine from alpha2 adrenergic receptor in rat cerebral cortex by liquid scintillation counting).
T1 sequence (P22086 whole entry): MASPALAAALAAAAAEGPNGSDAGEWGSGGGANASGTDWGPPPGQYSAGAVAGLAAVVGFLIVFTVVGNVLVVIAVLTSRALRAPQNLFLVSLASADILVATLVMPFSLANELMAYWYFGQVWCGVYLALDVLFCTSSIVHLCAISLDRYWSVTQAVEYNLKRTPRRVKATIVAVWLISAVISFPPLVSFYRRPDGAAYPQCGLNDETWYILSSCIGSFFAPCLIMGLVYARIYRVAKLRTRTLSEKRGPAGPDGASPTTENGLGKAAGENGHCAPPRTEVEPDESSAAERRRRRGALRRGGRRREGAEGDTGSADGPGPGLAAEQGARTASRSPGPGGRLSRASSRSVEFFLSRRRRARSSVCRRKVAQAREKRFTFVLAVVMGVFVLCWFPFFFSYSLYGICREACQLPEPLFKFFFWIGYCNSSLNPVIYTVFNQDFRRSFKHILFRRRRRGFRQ
T1 sequence (P19328 whole entry): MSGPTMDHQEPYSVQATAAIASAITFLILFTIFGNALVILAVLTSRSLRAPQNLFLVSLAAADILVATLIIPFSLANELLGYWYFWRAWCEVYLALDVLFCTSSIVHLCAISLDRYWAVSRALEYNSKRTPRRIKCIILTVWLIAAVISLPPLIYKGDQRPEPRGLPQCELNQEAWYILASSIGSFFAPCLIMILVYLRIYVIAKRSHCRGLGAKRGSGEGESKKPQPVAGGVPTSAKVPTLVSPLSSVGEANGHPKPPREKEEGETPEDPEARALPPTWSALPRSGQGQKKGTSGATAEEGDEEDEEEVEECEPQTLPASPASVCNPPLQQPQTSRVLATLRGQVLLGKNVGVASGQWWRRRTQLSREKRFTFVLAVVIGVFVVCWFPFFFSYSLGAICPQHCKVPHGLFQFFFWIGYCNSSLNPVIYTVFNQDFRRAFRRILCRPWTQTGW
T1 sequence (P22909 whole entry): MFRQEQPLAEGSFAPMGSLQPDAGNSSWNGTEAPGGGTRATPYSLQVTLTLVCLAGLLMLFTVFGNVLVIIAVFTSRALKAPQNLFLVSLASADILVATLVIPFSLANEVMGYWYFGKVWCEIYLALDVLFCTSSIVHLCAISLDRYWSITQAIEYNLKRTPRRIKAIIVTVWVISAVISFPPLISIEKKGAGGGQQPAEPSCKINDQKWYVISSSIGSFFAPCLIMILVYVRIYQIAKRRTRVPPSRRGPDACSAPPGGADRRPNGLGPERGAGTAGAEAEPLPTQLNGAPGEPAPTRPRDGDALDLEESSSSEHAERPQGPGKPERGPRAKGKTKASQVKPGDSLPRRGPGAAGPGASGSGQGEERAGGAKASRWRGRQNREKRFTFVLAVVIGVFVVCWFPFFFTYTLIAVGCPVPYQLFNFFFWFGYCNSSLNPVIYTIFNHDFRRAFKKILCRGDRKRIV
Format: tissue-based
How it was run: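 Rat cerebral cortex membranes were prepared in ice-cold 50 mM Tris–HCl pH 7.6 (20 000 × g, 20 min, 0–4 °C, washed twice). They were incubated with [3H]clonidine 2 nM and seven to eight compound concentrations (10^-11–10^-4 M), with excess unlabelled clonidine defining nonspecific binding. Samples were glass-fiber filtered and counted by liquid scintillation, in duplicate. Ki was calculated by Cheng–Prusoff.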
With `Cl.Cl.O=C1N(CC(O)CN2CCN(c3ccccc3)CC2)CCC1(c1ccccc1)c1ccccc1` (stereo unspecified) the pKi was 6.64.
`CCOc1ccccc1N1CCN(CC(O)CN2CCC(c3ccccc3)(c3ccccc3)C2=O)CC1.Cl.Cl` (stereo unspecified) showed a pKi of 6.38.
With `COc1ccc(N2CCN(CC(O)CN3CCC(c4ccccc4)(c4ccccc4)C3=O)CC2)cc1.Cl.Cl` (stereo unspecified) the pKi was 6.
`Cc1ccccc1N1CCN(CC(O)CN2CCC(c3ccccc3)(c3ccccc3)C2=O)CC1.Cl.Cl` (stereo unspecified) gave a pKi of 6.51.
For `COc1ccccc1N1CCN(CC(O)CN2CCC(c3ccccc3)(c3ccccc3)C2=O)CC1.Cl.Cl` (stereo unspecified), the pKi was 6.68.
Work on `Cl.Cl.O=C1N(CC(O)CN2CCN(c3ccccc3C(F)(F)F)CC2)CCC1(c1ccccc1)c1ccccc1` (stereo unspecified) yielded a pKi of 5.29.

Reference: ChEMBL document CHEMBL1154048, “Design, synthesis and pharmacological evaluation of new 1-[3-(4-arylpiperazin-1-yl)-2-hydroxy-propyl]-3,3-diphenylpyrrolidin-2-one derivatives with antiarrhythmic, antihypertensive, and alpha-adrenolytic activity” (Eur J Med Chem, 2009)
